Screening data: PubChem BioAssay, several laboratories
M1 agonist – activates the M1 muscarinic receptor; CHO-M1 cells, Fluo-4 calcium fluorescence, agonist mode; active compounds read high; hit rate 3% among 64,000; B-score at 10 µM; AID 626;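 active = fluorescence rise, raw or as B-score row- and column-corrected plate score, outside the 99.7% band of its plate's samples, either direction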
Htt clearance – compounds clearing mutant huntingtin protein; HeLa Exon1htt(103Q)mCFP, aggregate imaging; zero = plate's median compound well; inhibition, % at 1.5 µM; hit rate 0.42% among 47,000; AID 853;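 active = inhibition of aggregate fluorescence above about 70%, also judged a hit by eye on the cell image, limit read from the data, passing the limit was not always enough; inconclusive = no rule stated for this call; inactive = not judged a hit on image review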;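 note: cells exposed to compound for three days before fixation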
SF1 activator – activates the human nuclear receptor SF-1; hit rate 1.9% among 65,000; AID 522; activation, % at 10 µM; CHO-K1 Gal4-SF-1 LBD luciferase reporter; % increase over DMSO SF-1-specific signal;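 active = activation above the mean activation of all tested compounds plus 3 SD, cut at about 50% in these data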
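Material: Gal4–SF-1 LBD one-hybrid luciferase reporter in CHO-K1 cells | Amount: 4,000 cells per well | Compound dosing: 10 µM single point, 1% DMSO | Schedule: 20 h compound treatment, 37 °C | Measured by: SteadyLite luciferase luminescence | Evaluation: Percent activation versus DMSO | Control set: DMSO-treated SF-1-transfected cells as negative, DMSO-treated mock-transfected cells lacking SF-1 as background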
M1 antag – antagonists of rat M1 muscarinic receptor. P08482. CHO-M1 cells, Fluo-4 calcium, ACh EC80 antagonist mode; active compounds read low. B-score at 10 µM. hit rate 3.4% among 64,000. AID 628;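 active = calcium fluorescence response, raw or row-and-column corrected B-score, differing from the plate sample mean either way at a set confidence level, mostly lower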
Target sequence (P08482 whole entry, looked up): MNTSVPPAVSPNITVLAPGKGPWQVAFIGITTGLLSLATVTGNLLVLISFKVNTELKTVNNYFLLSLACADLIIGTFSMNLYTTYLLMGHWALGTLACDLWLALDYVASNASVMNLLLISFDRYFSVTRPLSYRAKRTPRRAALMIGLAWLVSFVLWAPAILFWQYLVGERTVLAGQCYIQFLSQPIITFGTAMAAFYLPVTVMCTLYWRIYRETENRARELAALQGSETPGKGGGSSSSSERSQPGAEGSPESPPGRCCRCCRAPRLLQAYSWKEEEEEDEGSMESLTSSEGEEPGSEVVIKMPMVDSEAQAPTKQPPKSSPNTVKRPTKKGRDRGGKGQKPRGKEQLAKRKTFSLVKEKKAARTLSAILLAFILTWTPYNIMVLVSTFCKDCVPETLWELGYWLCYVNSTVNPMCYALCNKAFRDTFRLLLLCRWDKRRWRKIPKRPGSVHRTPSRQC
RORA act – activates the human nuclear receptor RORA; activation, % at 10 µM; CHO-K1 Gal4-RORA LBD luciferase reporter, luminescence; percent increase over mock-subtracted basal signal; hit rate 1.5% among 65,000;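 active = activation above the mean of all tested compounds plus 3 SD, cut at about 49% in these data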;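 note: 0% = DMSO-treated RORA cells and 100% = added signal equal to DMSO minus mock-transfected cells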
D1 mod – D1 dopamine receptor (human) allosteric modulation. P21728. HEK293 D1, CRE-luciferase, dopamine EC30 potentiation; actives deviate in either direction. B-score at 10 µM. hit rate 5.9% among 58,000. AID 641;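 active = luminescence count or its row- and column-corrected plate score outside the 99.7% band of the plate's sample wells, on either side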
M1 agonist conf – rat M1 muscarinic agonism, confirmation | shares compounds with M1 agonist | CHO-M1 cells, Fluo-4 calcium fluorescence, agonist mode; actives lie on both sides | fluorescence change (max-min) at 10 µM | hit rate 19% among 1,700 | AID 1488;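 active = fluorescence change differs from the solvent-only DMSO control mean at a set confidence level in both duplicate runs; inconclusive = differs from solvent-only control mean in just one of two runs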;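 note: an EC20 dose of acetylcholine follows compound addition during the same imaging run; raw fluorescence intensity difference in instrument units with no normalization to controls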
M4 agonist ctr – activates rat M4 receptor in counter-screen for M1 agonists; shares compounds with M1 agonist; CHO M4/Gqi5 cells, Fluo-4 calcium fluorescence, agonist mode; actives lie on both sides; fluorescence change (max-min) at 10 µM; hit rate 9% among 1,700; AID 1741;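 active = fluorescence change differing from the plate's solvent-only control wells at 99.7% confidence in both duplicates, whether higher or lower; inconclusive = differs from solvent controls in only one of two duplicates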
Starred values were filed as active, the others as inactive; ? = inconclusive; . = no result shown. An excerpt weighted towards active compounds, which were near 11% of everything screened.

SMILES	M1 agonist	Htt clearance	SF1 activator	M1 antag	RORA act	D1 mod	M1 agonist conf	M4 agonist ctr
O=C(CSCC(=O)N1CCCCC1)Nc1nc(-c2ccc(Cl)s2)cs1	4.8*	16.9	18.5	-0.591	23.5	.	?	-29.7
Cc1ccc2nc(-c3ccccn3)cc(C(=O)N3CCN(c4ncccn4)CC3)c2c1	3.57*	.	18.3	-2.14	1.0	2.5	-1.89	-22.5
CCOC(=O)C1CCN(C(=O)Nc2ccc3c(c2)nc(C)n3C)CC1	0.554	-41.8	25.1	0.204	22.6	-0.947	.	.
Nc1nc(CSc2n[nH]c(-c3ccccc3)n2)nc(Nc2ccccc2)n1	2.21*	.	34.3	-0.0192	71.8*	2.73	-42.4*	-46.7
COC(=O)C1=C(C)Nc2ncnn2C1c1ccc(C)o1 (centres undefined)	8.3*	-19.0	12.7	0.957	-4.3	-0.0962	-31	-44
Cc1nn(Cc2ccc(Cl)c(Cl)c2)c(C)c1NC(=O)c1cc(-c2ccc3c(c2)OCO3)on1	4.14*	.	-23.3	-1.89	-5.3	-0.797	31.1	-10.8
O=C(Nc1ccccc1NC(=O)c1c(F)c(F)c(F)c(F)c1F)c1c(F)c(F)c(F)c(F)c1F	2.89*	53.9	-11.1	-1.64	-24.2	-1.15	-4.43	?
CC1CCCCN1C(=O)Nc1cccc(Cl)c1 (centres undefined)	15.9*	59.4	0.8	-19.4*	0.0	0.792	?	-59
COc1cc(C(=S)N2CCCC2)ccc1O	-0.913	.	-1.3	0.211	-11.7	.	.	.
Cc1nn(Cc2ccc(F)cc2)c(C)c1NC(=O)c1noc2c1CCCCC2	5.89*	.	-1.2	0.0906	1.3	0.184	-6.75	-39.6
O=C(c1cn(-c2ccccc2)nc1-c1ccc(Cl)s1)N1CCOCC1	7.71*	-7.7	1.0	-0.248	9.9	0.387	-26.6	-26
Nc1n[nH]c(S(=O)(=O)CCCc2ccccc2)n1	0.00296	-7.6	-7.9	0.0302	-8.5	.	.	.
O=C(Nc1cccc(F)c1)c1c(F)c(F)c(F)c(F)c1F	3.7*	53.8	-8.1	-1.04	-33.9	-0.943	-0.429	-58.3
O=C(CN1CCOCC1)NCCNC(=O)CN1CCOCC1	4.16*	61.1	-4.5	1.03	0.8	-0.679	?	?
Cc1ccnc(SCCn2c(N3CCN(C)CC3)nc3c2c(=O)[nH]c(=O)n3C)n1	0.685	.	-0.2	1.29	-6.5	0.887	.	.
CCOC(=O)c1ccc(NC(=O)c2cccc(S(=O)(=O)N3CCOCC3)c2)cc1	10.1*	13.0	-22.9	-2.88*	4.4	0.0534	-9.2	?
O=C(O)C1C2C=CC3(CN(Cc4ccccn4)C(=O)C13)O2 (centres undefined)	-0.0837	.	6.4	-0.041	-15.6	0.158	.	.
Cc1ccc(N2CCN(CCc3nc4cc(NC(=O)c5ccco5)ccc4n3C)CC2)cc1	.	-17.2	17.4	.	33.5	-0.935	.	.
COc1ccccc1C(=O)N(Cc1nc(-c2ccc(Cl)cc2)no1)C(C)C	-0.327	20.5	-6.3	-0.529	3.9	-0.408	.	.
CCOC(=O)c1cc(-c2ccccc2)sc1NC(=O)c1ccc(OC)cc1	.	25.9	.	.	.	.	.	.
Cc1nnc(NC(=O)C2CCCN(S(=O)(=O)c3ccccc3C(F)(F)F)C2)s1 (centres undefined)	15.8*	-77.8	-7.7	0.171	-13.4	1.25	-30.4	-44.4
CCN1CCc2c(sc(N)c2C#N)C1	11.5*	-32.9	-1.5	-1.47	26.3	-0.358	14.8	3.3
COc1cc2c(cc1OC)-c1cc(N3CCCc4ccccc43)nc(=O)n1CC2	0.694	-2.7	36.6	-0.0894	8.4	.	.	.
CCOC(=O)N1CCN(C(=O)c2cc3cc(Br)ccc3oc2=O)CC1	-0.209	27.4	-2.2	-1.1	-23.6	0.491	.	.
Cc1ccc(-n2cc(C(C)(C)C)[nH]c2=S)cc1	-0.158	.	18.3	0.808	34.3	.	.	.
SMILES	M1 agonist	Htt clearance	SF1 activator	M1 antag	RORA act	D1 mod	M1 agonist conf	M4 agonist ctr
Cc1nnc(SCC(=O)Nc2cccc(C(F)(F)F)c2)[nH]c1=O	0.613	.	-20.1	-0.0328	-2.5	0.945	.	.
CCOC(=O)N1CCC(NC(=O)Cn2ncc3ccccc32)CC1	0.766	.	2.2	0.476	-6.4	0.182	.	.
CCCS(=O)(=O)N1CCC(C(=O)N2CCC(Cc3ccccc3)CC2)CC1	0.309	5.9	-18.9	-0.419	-4.5	-0.0222	.	.
C=CCn1c(SCC(=O)Nc2ncc(Cc3cc(Cl)ccc3Cl)s2)nnc1-c1ccncc1	.	20.6	.	.	.	.	.	.
Clc1c(CSc2nc3ccccc3o2)nc2ccccn12	21.1*	.	-2.0	-1.16	-21.4	-0.615	2.12	-22.8
Cc1oc2c(c1C(=O)NC(Cc1c[nH]c3ccccc13)C(=O)O)CCCC2 (centres undefined)	0.515	.	-8.2	-0.00477	-17.6	0.12	.	.
O=C(CSCC(=O)N1CCCCC1)Nc1nc(-c2cccs2)cs1	5.65*	.	17.8	-1.81	5.0	-2.04	8.47	-11.1
COc1ccc(-n2c(O)c(/C=N/n3cnnc3)c3ccccc3c2=O)cc1	14.8*	.	-11.6	-0.431	-9.4	1.51	164*	138
O=C(c1ccco1)N1CCN(Cc2nnnn2CCc2ccccc2)CC1	-0.364	.	5.0	-0.967	-35.5	0.0964	.	.
COc1ccc(-c2nc(CSCC(=O)N3CCC(C(N)=O)CC3)c(C)o2)cc1OC	0.435	.	19.0	0.476	-5.1	0.709	.	.
CCOc1cccc(-c2nnc(SCC(=O)Nc3cc(C)ccc3OC)n2N)c1	-0.735	4.3	0.9	-0.551	-2.9	0.566	.	.
CCN1C(=S)SC(=O)C1=C1C=C(C)OC(C)=C1	-0.713	.	19.4	-0.733	12.9	1.15	.	.
Cc1ccccc1OCCCCCn1ccnc1	-0.691	-74.0	-6.9	-0.0444	-16.1	-0.434	.	.
COC(=O)c1cccc(NC(=O)CN2CCN(c3ccc(OC)cc3)CC2)c1	-0.0376	.	-10.1	0.0592	-7.7	-0.324	.	.
Cc1ccc(-c2nn3c(-c4ccco4)nnc3c3ccccc23)cc1S(=O)(=O)NCC1CCCO1 (centres undefined)	5.26*	43.0	-11.4	-0.951	2.7	-0.506	3.34	-29.7
CCSc1nnc2c(n1)OC(c1ccc(C(=O)O)cc1)N(C(C)=O)c1ccccc1-2 (centres undefined)	0.198	.	-15.4	-0.528	18.1	-0.125	.	.
COc1ccc(N2CCN(CCNC(=O)C3CCN(S(=O)(=O)c4cccs4)CC3)CC2)cc1	-0.727	7.0	6.5	-0.0352	-32.2	-0.933	.	.
